Test results reported in ChEMBL document CHEMBL5038602, “Potent Lys Patch-Containing Stapled Peptides Targeting PCSK9” (J Med Chem, 2021).
Positions of bridges follow the written chain, without caps; N, C: chain ends. Residues, ends and D or L forms follow the SMILES beside them.

How the values were obtained:
[1] = molecular target: Proprotein convertase subtilisin/kexin type 9 (Homo sapiens, UniProt Q8NBP7); assay: Binding affinity to human PCSK9 by surface plasmon resonance
Method in brief: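 Recombinant human His-tagged PCSK9 (Gln31–Gln692, HEK293-expressed) at 14 µg/mL amine-coupled onto Ni-NTA chip, ~1000–4000 RU. Buffer 25 mM Tris-HCl, 5 mM CaCl2, 100 mM NaCl, 0.01% P20, pH 7.5, 5% DMSO in running buffer. 25°C. Double-referenced sensorgrams; KD from steady-state equilibrium responses fit to a 4-parameter model, or kinetics fit 1:1.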

[2] = Reversal of LDL uptake in human HepG2 cells at 10 uM for 2 hrs preincubation with PCSK9 followed by LDL addition and measured after 4 hrs by fluorimetry method relative to control; assay type: functional; details: time 6 hrs
Method in brief: (§1)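 HepG2 cells seeded 40000/well, serum-starved 24 h in DMEM with 5% LPDS. Human His-PCSK9 (20–50 nM) preincubated 30–60 min at room temperature ± compounds (10 µM to 0.0001 µM, 0.1% DMSO). Cells then exposed 2 h at 37°C. LDL-BODIPY added to 10 µg/mL final for 4 h. Fluorescence read at ex 480/em 520 nm. Expressed as % maximal LDL-BODIPY incorporation; EC50 by non-linear fit.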

[3] = Reversal of LDL uptake in human HepG2 cells for 2 hrs preincubation with PCSK9 followed by LDL addition and measured after 4 hrs by fluorimetry method relative to control; assay type: functional, cell-based; method in brief: as §1
[4] = Effect on mast cell degranulation in human LAD2 cells assessed as CCL3 release measured after 2 hrs by Luminex bead based assay; assay type: functional; details: for EC50: Homo sapiens, LAD2, 2 h; for Emax: time 2 hrs
Method in brief: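 LAD2 human mast cells in StemPro 34 medium, 0.2×10^6 cells/well. Supernatant CCL3 quantified by Luminex magnetic bead kit.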

HepG2 = assay: Cytotoxicity against human HepG2 cells assessed as reduction in cell viability at 0.4 to 10 uM for 48 hrs by SRB assay; assay type: toxicity, cell-based; details: hepg2, 48 h, dose 0.4-10 µM
Method in brief: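 HepG2 cells seeded 2000/well 24 h before treatment. Compounds at 0.4, 1.1, 3.3 and 10 µM in DMEM, 48 h at 37°C. SRB staining 30 min at 37°C, dye dissolved in 10 mM Tris base, absorbance at 560 nm. Triplicate wells averaged and normalized to untreated cells.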

Chain of Proprotein convertase subtilisin/kexin type 9 (Q8NBP7 31-152 limits assumed): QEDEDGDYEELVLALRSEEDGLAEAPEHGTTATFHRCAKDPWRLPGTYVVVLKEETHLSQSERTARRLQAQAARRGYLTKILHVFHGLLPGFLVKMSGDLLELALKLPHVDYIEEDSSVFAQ
Chain of Proprotein convertase subtilisin/kexin type 9 (Q8NBP7 153-692 limits assumed): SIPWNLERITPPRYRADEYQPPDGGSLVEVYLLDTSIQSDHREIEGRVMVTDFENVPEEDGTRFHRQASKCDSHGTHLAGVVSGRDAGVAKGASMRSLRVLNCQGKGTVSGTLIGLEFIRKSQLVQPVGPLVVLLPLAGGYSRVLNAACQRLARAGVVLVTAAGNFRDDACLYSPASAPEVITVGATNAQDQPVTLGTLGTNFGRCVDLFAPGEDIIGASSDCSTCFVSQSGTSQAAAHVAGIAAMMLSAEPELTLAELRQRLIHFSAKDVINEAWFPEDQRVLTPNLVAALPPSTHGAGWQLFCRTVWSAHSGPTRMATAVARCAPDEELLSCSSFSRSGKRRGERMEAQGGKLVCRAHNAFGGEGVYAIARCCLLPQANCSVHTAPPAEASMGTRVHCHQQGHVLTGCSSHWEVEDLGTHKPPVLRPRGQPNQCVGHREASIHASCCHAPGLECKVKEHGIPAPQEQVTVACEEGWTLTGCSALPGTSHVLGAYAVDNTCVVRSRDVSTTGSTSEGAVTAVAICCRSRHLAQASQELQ

Kd [1] | EC50 [3] | EC50 [4] | SMILES | Activity [2] | Emax [4] | Activity (HepG2)
9700 nM | 6000 nM | > 5000 nM | CC(=O)N[C@H](C(=O)N[C@H](C(=O)N[C@@H](Cc1ccccc1)C(=O)N[C@H](C(=O)N[C@@H](CO)C(=O)N[C@@H](Cc1c[nH]c2ccccc12)C(=O)N[C@@H](CCC(=O)O)C(=O)N[C@@H](CCC(=O)O)C(=O)N[C@@H](Cc1ccc(O)cc1)C(=O)N[C@@H](CC(C)C)C(=O)N[C@@H](CC(=O)O)C(=O)N[C@@H](Cc1c[nH]c2ccccc12)C(=O)N[C@H](C(N)=O)C(C)C)[C@@H](C)O)C(C)C)[C@@H](C)O | 56.5% | 116.7 pg/mL | Non-Toxic
6 nM | 175 nM | 2200 nM | CC(=O)N[C@@H](Cc1cnc[nH]1)C(=O)N[C@H](C(=O)N[C@@H](Cc1ccccc1)C(=O)N[C@@H](CCCCN)C(=O)N[C@@H](CO)C(=O)N[C@@H](Cc1c[nH]c2ccccc12)C(=O)N[C@H]1CCCCNC(=O)C[C@@H](C(=O)N[C@@H](Cc2c[nH]c3ccccc23)C(=O)N[C@H](C(=O)N[C@@H](CCCCN)C(=O)N[C@@H](CCCCN)C(=O)N[C@@H](CCCCN)C(=O)N[C@@H](CCCCN)C(=O)N[C@@H](CCCCN)C(=O)N[C@@H](CCCCN)C(N)=O)C(C)C)NC(=O)[C@H](CC(C)C)NC(=O)[C@H](Cc2ccc(O)cc2)NC(=O)[C@H](CCC(=O)O)NC1=O)C(C)C (Ac-HVFKSWKEYLDWVKKKKKK-NH2; lactam 7-11) | – | 1483.2 pg/mL | Non-Toxic
